Source: PubChem BioAssay
This is a sample that favours compounds with a hit; in the whole collection about 3.1% have one here.
FGF22 binding = binders of human FGF22 protein, primary screen, FGF22 synaptogenesis inhibitor project, biophysical, thermal shift, single point; 340,000 compounds, 1.5% hits; AID 651658, 2012; recombinant FGF22 thermal shift, SYPRO orange fluorescence; percent of sucrose octasulfate shift, DMSO zero; activity (Tm shift, normalised), % at 9.99 µM;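 active means mean Tm shift, scaled 0 neutral to 100 positive control, at about 1.3% or above, every replicate too, limit read from the data; inconclusive means no clear call, values can overlap the other calls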
Target sequence (Q9HCT0 whole entry, looked up): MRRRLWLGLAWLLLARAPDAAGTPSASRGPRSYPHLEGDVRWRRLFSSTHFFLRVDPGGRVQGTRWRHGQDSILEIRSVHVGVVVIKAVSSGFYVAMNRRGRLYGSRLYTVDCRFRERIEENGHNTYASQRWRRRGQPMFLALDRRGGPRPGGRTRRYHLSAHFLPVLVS
FN deposit inh = inhibitors of fibronectin matrix deposition, primary screen, AH1F cells, Alexa488-fibronectin fluorescence, plate reader | AH1F fibroblasts, overnight | inhibition, % at 12.6 µM | 350,000 compounds, 0.086% hits | AID 743247, 2014;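 active means mean inhibition across replicates of 30% or more, regardless of how many single replicates reach that level; inconclusive means mean under 30% yet at least half of replicates reach 30%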;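 further: positive control wells lacked labelled fibronectin entirely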
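material = AH1F fibroblast monolayer depositing Alexa488-labelled fibronectin into matrix | amount = 10000 AH1F cells/well | buffer or medium = DMEM plus 2% serum, read in PBS | incubation = 1 h cell adhesion before compound, then overnight fibronectin incubation | detection = fluorescence at 485 nm excitation, 525 nm emission | evaluation = percent inhibition as loss of matrix-bound fibronectin fluorescence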
EWS-Fli block = EWS/Fli-driven NR0B1 reporter inhibitors, primary screen, A673 cells, NR0B1 luciferase, luminescence, MLPCN library; inhibition, % at 12.6 µM; viability-normalised; 350,000 compounds, 0.67% hits;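 active means mean inhibition of at least 50% after viability correction, with every replicate also passing that limit; inconclusive means mean reaches 50% but only one of two replicates passes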;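 further: firefly luciferase signal divided by Alamar Blue viability fluorescence both relative to DMSO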
PGC1a acetyl inh = inhibitors of PGC1a acetylation signal, primary screen, cell-based, U2OS, AlphaScreen, inhibitor mode | 350,000 compounds, 0.17% hits | inhibition, % at 15.6 µM | AlphaScreen anti-acetyl-lysine; with virally co-expressed GCN5 acetyltransferase;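 active means every replicate shows inhibition of at least 40%; inconclusive means mean inhibition at least 40% but some replicate below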;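 further: 0% = neutral control wells and 100% = positive control wells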
Env fusion inh = inhibitors of HIV-1 Env-driven cell-cell fusion, primary screen, HeLa-JRFL effector, CEM21 target cells, luciferase; inhibition, % at 12.3 µM; 360,000 compounds, 1.1% hits; AID 651610, 2012;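 active means mean replicate inhibition score of at least 50 and every replicate individually at or above 50; inconclusive means only one of the two criteria met; inactive means mean below 50 and not all replicates reaching 50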;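 further: 0% = plate neutral controls and 100% = maraviroc near 300 nM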
PAX8 inh HTS = inhibitors of PAX8-driven TPO luciferase reporter, primary screen, RMG-I cells, single concentration; inhibition, % at 12.6 µM; AID 652154, 2013; SteadyGlo, 24 h; 360,000 compounds, 1.2% hits;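 active means mean replicate inhibition at least 60% with every replicate also reaching 60%; inconclusive means only one of the two criteria is met; inactive means mean below 60% and not all replicates reaching 60%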;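 further: luciferase light reporting Pax8 driven TPO promoter activity; plate controls were median of neutral control wells for no effect and mitoxantrone controls for full effect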
An asterisk follows results filed as active; ? = inconclusive; nt = no result shown; [ ] = another dose, or the depositor's remark.

SMILES	FGF22 binding	FN deposit inh	EWS-Fli block	PGC1a acetyl inh	Env fusion inh	PAX8 inh HTS
Cc1cc(C)c2c(=O)[nH]c(SCC(=O)c3ccc(C)c(C)c3)nc2n1	44.1*	-18.8	3.1	nt	-4.7	-8.0
COc1ccc(S(=O)(=O)N2CCCCC2)cc1NC(=O)CCCOc1ccccc1	0.0	2.8	2.5	-2.4	-2.8	13.5
O=C(Cc1ccccn1)N[C@H]1CC[C@H](CCn2cc(-c3ccccc3)nn2)O[C@H]1CO	0.1	nt	1.4	-2.2	-12.6[16.7 µM]	2.3
O=C(C1CCCC1)N1CCCCN2[C@H](CO)[C@@H](c3ccc(-c4cccc(F)c4)cc3)[C@H]2C1	-0.4	nt	21.8	-18.3	nt	-6.3
COc1ccc2sc(-c3ccc(S(C)(=O)=O)cc3)c(C#CCO)c2c1	0.0	12.9	-23.2	-13.5	-73.1	-12.7
C[C@@]12C(=O)Nc3ccccc3C(=O)N1[C@H]1c3cc(Br)ccc3OC[C@@H]1[C@@H]2c1ccccc1	-0.2	-1.1	55.6*	-2.6	-103.1	20.0
COc1ccccc1NC(=S)N(CCCN(C)C)Cc1cc2cc3c(cc2[nH]c1=O)OCO3	43.5*	-0.5	12.4	nt	-11.9	-9.5
COc1ccccc1-c1ccc([C@H]2[C@H](C#N)N(C(=O)C3CC3)[C@H]2CO)cc1	-0.3	5.3	0.1	-4.9	-7.5[16.7 µM]	1.0
C[C@@H]1CN([C@@H](C)CO)C(=O)c2cc(NC(=O)c3ccncc3)ccc2O[C@@H](C)CCCCO[C@@H]1CN(C)C(=O)NC1CCCCC1	-0.2	nt	-4.4	0.0	-0.7[16.7 µM]	-0.8
CCOc1ccc(CCNC(=O)CCOc2cc(C)ccc2C)cc1OCC	1.9*	0.8	4.5	nt	29.9	8.3
C(=NN=C(NN=Cc1cccs1)NN=Cc1cccs1)c1cccs1	43.1*	-6.5	-5.6	-12.3	nt	-47.4
CN1[C@@H]2c3ccc(/C=C/c4ccccc4)c(=O)n3C[C@@H]2[C@@H](CO)[C@@H]1C(=O)NC1CCCC1	nt	nt	-11.8	1.2	nt	nt
COc1ccc(S(=O)(=O)Nc2ccc3c(c2)C(=O)N([C@@H](C)CO)C[C@H](C)[C@@H](CN(C)Cc2ccc(Cl)c(Cl)c2)OCCCC[C@@H](C)O3)cc1	-0.7	nt	49.1	10.8	?	71.4*
O=C(/C=C\c1ccco1)Oc1cccc2cccnc12	-0.3	-1.8	12.6	nt	9.7	-1.0
COc1cc(/C=C2\SC(=S)N(CC(=O)NC(C)(C)C)C2=O)cc(OC)c1OC	43.5*	3.8	9.1	-7.0	25.1	17.2
CC(NC(=O)CN(c1cccc(C(F)(F)F)c1)S(=O)(=O)c1ccc(Cl)c([N+](=O)[O-])c1)c1ccccc1 (stereo unspecified)	0.2	0.4	59.8*	nt	nt	61.3*
C[C@@H]1CN([C@H](C)CO)C(=O)c2cc(NC(=O)Nc3ccc4c(c3)OCO4)ccc2O[C@H]1CN(C)Cc1ccncc1	-0.1	6.3	-3.1	-1.2	58.2*	4.1
Cn1c(CCN2CCCC2)nc2cc(NS(=O)(=O)c3ccc(Cl)cc3)ccc21	-0.1	0.7	28.8	9.4	-0.8	100.6*
CCNc1nc2c(c(=O)n(C)c(=O)n2C)n1Cc1ccc(Cl)cc1	-0.1	-5.3	21.6	26.0	60.1*	22.9
COc1cccc(S(=O)(=O)N2CCCCN3[C@H](CO)[C@@H](c4ccc(C#CC(C)C)cc4)[C@@H]3C2)c1	-0.4	nt	9.9	-10.7	nt	-22.2
C[C@@H]1CN([C@H](C)CO)S(=O)(=O)c2ccc(-c3ccncc3)cc2O[C@@H]1CN(C)Cc1ccc(Oc2ccccc2)cc1	-0.4	16.0	44.2	-7.5	58.7*[16.7 µM]	nt
Cc1cc(=O)n(C)c(=O)n1CCCCOc1cccc([N+](=O)[O-])c1	43.6*	-0.8	4.9	-1.3	-8.6	9.7
C/C=C/C(=O)OCC(=O)Nc1ccc(C)c(S(=O)(=O)N(C)C)c1	43.6*	-1.4	-8.2	nt	-6.5	-17.8
CCOc1ccc(OCC)c(NC(=O)CSc2nc3ccccc3c(=O)n2C)c1	nt	nt	nt	8.6	91.0*	nt
COc1ccc(OC(F)(F)F)cc1CC1(C)C(=O)Nc2cccc(Cl)c21 (stereo unspecified)	-0.1	-6.8	10.4	-23.8	83.2*	nt
SMILES	FGF22 binding	FN deposit inh	EWS-Fli block	PGC1a acetyl inh	Env fusion inh	PAX8 inh HTS
CCC(=O)N1C[C@@H](C)[C@@H](OC)CN(C)C(=O)c2ccc(NC(=O)Nc3ccc(Cl)cc3)cc2OC[C@@H]1C	0.0	-6.9	-8.3	0.9	9.0[16.7 µM]	31.6
Cc1nnc(SCc2ccccc2)[nH]c1=O	0.2	6.2	-3.0	27.2	10.4	6.4
COc1cccc(S(=O)(=O)N[C@@H]2CC[C@H](CCn3cc(-c4ccccc4)nn3)O[C@@H]2CO)c1	-0.3	nt	52.7*	6.7	4.5[16.7 µM]	12.2
COCC(=O)NC[C@H]1[C@@H](c2ccccc2)[C@@H](CO)N1C(C)=O	0.0	-2.3	-4.5	-3.3	nt	-7.2
CC(C)C[C@@H](COCc1ccc(F)cc1)N1CCN(C(=O)c2cccc(C(F)(F)F)c2)CCC1=O	-0.2	4.4	10.9	nt	5.9	1.0
C[C@@H]1CCCCO[C@@H](CN(C)S(=O)(=O)c2cn(C)cn2)[C@@H](C)CN([C@H](C)CO)C(=O)c2cc(NS(C)(=O)=O)ccc2O1	0.6	nt	-12.3	8.9	5.2[16.7 µM]	nt
C[C@@H]1CCCCO[C@H](CN(C)Cc2ccc(C(F)(F)F)cc2)[C@@H](C)CN([C@@H](C)CO)C(=O)c2cc(NC(=O)Nc3ccc(F)cc3)ccc2O1	-0.7	-3.6	20.6	-9.8	34.4[16.7 µM]	91.6*
Cc1nc(OCc2c(C)noc2C)c2ccccc2n1	43.3*	1.7	1.8	1.1	-4.3	-2.0
CN1c2ccc(C3=CCCCC3)cc2[C@H]2[C@H](CCN2C(=O)NC2CCCCC2)[C@@H]1CO	0.0	-0.5	-3.1	-6.0	nt	77.5*
CCCCCc1ccc(-c2ccc(/C=C/C(=O)O)cc2)nc1	nt	-17.3	nt	nt	0.7	-76.0
Cc1ccc(S(=O)(=O)Nc2ccc3c(c2)C(=O)N([C@@H](C)CO)C[C@H](C)[C@H](CN(C)C(=O)c2ccncc2)OCCCC[C@H](C)O3)cc1	-0.4	-16.6	2.9	0.0	5.4[16.7 µM]	8.3
COc1ccc(CCNC(=O)[C@@]2(Sc3ccc(C)cc3)CC(=O)N(C(C)C)[C@@H]2c2ccc(CO)cc2I)cc1	1.3*	nt	1.3	-6.7	-21.3[16.7 µM]	11.6
Cc1ccc(-c2ccc3c(c2)O[C@H](CN(C)C(=O)Nc2ccccc2)[C@H](C)CN([C@@H](C)CO)S3(=O)=O)cc1	0.6	-9.7	9.3	2.3	-32.5[16.7 µM]	30.4
CS(=O)(=O)Nc1ccc2c(c1)[C@@H]1C[C@H](CC(=O)NCc3ccncc3)O[C@H](CO)[C@@H]1O2	0.5	nt	-1.9	1.2	6.8[16.7 µM]	-23.9
O=[N+]([O-])c1ccc(N2CCN(Cc3ccccc3)CC2)s1	0.1	-0.3	6.6	-2.6	-4.0	9.6
C[C@@H]1CCCCO[C@H](CN(C)C(=O)Cc2ccccc2)[C@H](C)CN([C@@H](C)CO)C(=O)c2cc(NC(=O)CCC(F)(F)F)ccc2O1	0.0	-5.7	6.8	-2.5	-13.5[16.7 µM]	-6.8
C[C@@H]1CCCCO[C@@H](CN(C)Cc2ccc(C(=O)O)cc2)[C@H](C)CN([C@H](C)CO)C(=O)c2cc(NC(=O)Cc3ccccc3)ccc2O1	-0.5	nt	-4.3	0.6	0.2[16.7 µM]	-31.3
COc1ccccc1NC(=O)N(C)C[C@H]1OCc2ccccc2-c2ccccc2C(=O)N([C@H](C)CO)C[C@H]1C	nt	-38.9	8.2	7.7	2.6[16.7 µM]	-26.0
CCOC(=O)N1CCN(S(=O)(=O)c2ccc(C(=O)Nc3sc4c(c3C(N)=O)CC(C)(C)NC4(C)C)cc2)CC1	-0.3	-13.8	10.5	nt	-7.7	-5.2
C[C@@H]1CCCCO[C@H](CN(C)Cc2ccc3c(c2)OCO3)[C@@H](C)CN([C@@H](C)CO)C(=O)c2cc(NC(=O)C3CCCCC3)ccc2O1	13.2*	nt	6.4	nt	-101.6[16.7 µM]	6.0
